Compound activity as filed in PubChem.
Sampled rows, rich in hits. Any-hit rate of the full collection: about 1.5%.
STAT1 inh: STAT1 signaling inhibitors, primary screen, cell-based, HTS, luciferase reporter; hit rate 0.35% among 200,000; NIH 3T3 STAT1-luciferase reporter, IFN-gamma, luminescence; inhibition, % at 5.5 µM;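 active means inhibition above a set limit, the mean inhibition across all tested compounds plus 3 SD, cut at about 34% in these data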
TAG inh: inhibitors of triacylglycerol accumulation, primary screen, cell-based, uHTS, fluorescence, H9c2 | hit rate 0.66% among 230,000 | inhibition, % at 12.5 µM | H9c2 cells, Nile Red lipid (TAG) fluorescence; cells loaded with 200 µM oleic acid | AID 651582, 2012;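 active means pattern-corrected inhibition of lipid staining of at least 50% with the nuclear-stain viability signal not falling by more than 50%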
Lipid droplet: inhibitors of hepatocyte lipid droplet formation, primary screen, imaging, high-throughput imaging, BODIPY stain; AML12 mouse hepatocytes, oleate lipid droplets; inhibition, % at 6.5 µM; hit rate 0.4% among 240,000; AID 1656, 2009;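 active means lipid droplet intensity inhibited by at least 50%, with more than 500 cells counted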
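Assay system: AML12 hepatocytes (mouse) / Also added: 100 µM oleic acid challenge / Times: overnight treatment with compound plus oleate / Detection: high-content imaging of BODIPY-stained droplets and DAPI nuclei / Evaluation: % inhibition of lipid droplet signal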
STAT3 inh-1: IL-6 driven STAT3 reporter inhibitors, primary screen, U3A cells, luciferase, luminescence, MLSCN library; IL-6 STAT3-luciferase reporter; host cell line lacks STAT1; inhibition, % at 5.5 µM; hit rate 0.89% among 190,000; AID 862, 2007;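 active means inhibition above the mean inhibition across all screened compounds plus 3 SD, cut at about 44% in these data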
PPC-1+TRAIL kill: compounds killing PPC-1 cancer cells with TRAIL present, primary screen, TRAIL potentiator project, ATPLite luminescence, uHTS. hit rate 0.41% among 220,000. cell killing (% activity), % at 4 µM or 5 µM. PPC-1 cells + TRAIL, ATPLite viability luminescence;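 active means cell killing above 50% in the first pass at 4 µM, then a duplicate retest at 5 µM averaging 50% or more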
Platelet DG rel: inhibitors of platelet dense granule secretion, primary screen, cell-based, MLPCN, human platelets; human platelet-rich plasma, SFLLRN dense granule ATP release, luminescence; inhibition, %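 (compounds screened at 7.5 µM in platelet-rich plasma)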; hit rate 0.22% among 300,000; AID 1663, 2009;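 active means mean replicate score, as percent of positive control, at or above 50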
STAT3 inh-2: STAT3 reporter inhibitors, retest of hits, confirmation, U3A cells, luciferase, luminescence; IL-6 STAT3 luciferase reporter; cell line lacks STAT1; inhibition, % at 5.7 µM; shares compounds with STAT3 inh-1; hit rate 45% among 1,200; AID 1265, 2008;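 active means inhibition above the hit cutoff computed for the primary STAT3 screen, cut at about 44% in these data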
NFkB inh 2: NF-kB reporter inhibitors in human cells, confirmation, counter-screen for STAT3 inhibitor project, cell-based, HEK293T, luciferase, TNF-alpha stimulus; shares compounds with STAT3 inh-1; TNF-alpha induced; inhibition, % at 5.7 µM; hit rate 36% among 1,200; AID 1308, 2008;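 active means inhibition above the mean of solvent-only control wells plus 3 SD, cutoff set per campaign, cut at about 13% in these data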
STAT1 inh 2: STAT1 reporter inhibitors, IFN-gamma induced, confirmation, counter-screen for STAT3 inhibitor project, cell-based, NIH 3T3, luciferase luminescence. shares compounds with STAT3 inh-1. NIH 3T3 STAT1-luciferase reporter. inhibition, % at 5.7 µM. hit rate 27% among 1,200. AID 1317, 2008;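 active means inhibition above the mean plus 3 SD of solvent-only control wells, limit set per screening run, cut at about 16% in these data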
Hits are given with their value.

How did Cc1ccc(NC(=O)Cc2nn(C)c(=O)c3ccccc23)cc1F do in these assays?
STAT1 inh: inactive; TAG inh: inactive; STAT3 inh-1: 85; PPC-1+TRAIL kill: inactive; Platelet DG rel: inactive; STAT3 inh-2: 77; NFkB inh 2: 25; STAT1 inh 2: 23

Results for Cc1cc(N)n(Cc2ccc(Cl)cc2)n1 ?
STAT1 inh: inactive; TAG inh: inactive; Lipid droplet: inactive; STAT3 inh-1: inactive; PPC-1+TRAIL kill: inactive; Platelet DG rel: inactive

How did CCc1c(C)c2ccc(OCC(=O)OC(C)C)c(C)c2oc1=O do in these assays?
STAT1 inh: inactive; Lipid droplet: inactive; STAT3 inh-1: 56; PPC-1+TRAIL kill: inactive; Platelet DG rel: inactive; STAT3 inh-2: 48; NFkB inh 2: inactive; STAT1 inh 2: inactive

What do the screens show for `COc1ccc(C(=O)N2CCC(C)(C(=O)O)C2)cc1OC` (stereo unspecified)?
TAG inh: inactive

What do the screens show for `O=S(=O)(NCC1CCCO1)c1ccc(-c2ccc(S(=O)(=O)NCC3CCCO3)cc2)cc1` (stereo unspecified)?
STAT1 inh: inactive; TAG inh: inactive; Lipid droplet: inactive; STAT3 inh-1: 78; PPC-1+TRAIL kill: inactive; Platelet DG rel: inactive; STAT3 inh-2: 84; NFkB inh 2: 33; STAT1 inh 2: 22

Results for O=C(Nc1nncs1)c1cc(S(=O)(=O)N2CCOCC2)ccc1Cl ?
Lipid droplet: inactive; Platelet DG rel: inactive

How did Clc1c(CSc2nc3ccccc3o2)nc2ccccn12 do in these assays?
STAT1 inh: inactive; TAG inh: inactive; Lipid droplet: inactive; STAT3 inh-1: 45; PPC-1+TRAIL kill: inactive; STAT3 inh-2: inactive; NFkB inh 2: inactive; STAT1 inh 2: inactive

Results for COc1ccc(CNC(=O)C[C@@H]2C[C@H]3c4cc(NC(=O)NC5CCCC5)ccc4O[C@H]3[C@H](CO)O2)cc1 ?
TAG inh: inactive

What do the screens show for `O=C(NCCc1ccccc1)C1Cc2c(-c3ccc4c(c3)OCO4)ccnc2O1` (stereo unspecified)?
TAG inh: inactive

Results for CCC(C)C(CO)NCCCn1cnc2c(OC)ncnc21 (stereo unspecified) ?
TAG inh: inactive

What do the screens show for `Cc1ccc(-n2ncc3c(SCc4cccnc4)ncnc32)c(C)c1`?
STAT1 inh: inactive; TAG inh: inactive; Lipid droplet: inactive; STAT3 inh-1: 75; PPC-1+TRAIL kill: inactive; Platelet DG rel: inactive; STAT3 inh-2: 68; NFkB inh 2: inactive; STAT1 inh 2: inactive

What do the screens show for `CC(=O)N1CCc2c(sc(NC(=O)c3ccc([N+](=O)[O-])o3)c2C#N)C1`?
STAT1 inh: inactive; TAG inh: inactive; Lipid droplet: inactive; STAT3 inh-1: 58; PPC-1+TRAIL kill: inactive; Platelet DG rel: inactive; STAT3 inh-2: inactive; NFkB inh 2: inactive; STAT1 inh 2: 22

What do the screens show for `CCc1ccc(CN2CCN(C(=O)c3cccc(OC)c3OC)CC2)cc1`?
STAT1 inh: inactive; TAG inh: inactive; Lipid droplet: inactive; STAT3 inh-1: 60; PPC-1+TRAIL kill: inactive; Platelet DG rel: inactive; STAT3 inh-2: inactive; NFkB inh 2: inactive; STAT1 inh 2: inactive
